Compound activity deposited in PubChem by several laboratories.
FID counter = displaces DNA intercalator in HCV helicase counter-screen; DNA fluorescent intercalator displacement, fluorescence; AID 1845; actives 0.17% (n = 290,000); inhibition, % at 7.9 µM; in the data active means inhibition above about 37%;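 further: higher means more ethidium bromide displaced from hairpin DNA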
Apaf1 inhib = human Apaf-1 inhibition; O14727; reconstituted apoptosome caspase-3 activity, DEVD-Rh110 fluorescence; inhibition, % at 20 µM; actives 0.71% (n = 330,000); active means inhibition of at least 40% at 20 µM
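Material: reconstituted apoptosome with Apaf-1, cytochrome c, caspase-9, procaspase-3, dATP / Buffer or medium: pH 7.5 Hepes buffer with CHAPS, BSA, DTT / Also added: cytochrome c with DEVD-Rh110 / Schedule: compound with Apaf-1, dATP, procaspase-3 30 min, then 50 min reaction, room temperature / Technique: rhodamine 110 fluorescence at Ex 480/Em 540 nm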
TMEM16A inh = inhibitors of mouse TMEM16A calcium-activated chloride channel; Q8BHY3; HEK293 TMEM16A/YFP iodide influx fluorescence, ionomycin; normalized B-score (activity score, 25-100; higher = stronger inhibition) at 10 µM; actives 1.2% (n = 310,000);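 active means ratio plate-corrected score three or more library SD toward inhibition, starting fluorescence score within five deviations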;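 further: score derived from kinetic fluorescence span divided by baseline fluorescence per well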
UBC13 polyUb = human UBC13 polyubiquitination inhibition; UBC13 polyubiquitin chain formation, TR-FRET; inhibition, % at 20 µM; actives 0.47% (n = 330,000); AID 485273; in the data active means inhibition above about 45%, passing the limit was not always enough
TMEM16A act = activates or potentiates the mouse TMEM16A chloride channel; B-score at 10 µM; HEK293 TMEM16A/YFP-H148Q/I152L, iodide quench fluorescence; hits give low values; actives 0.3% (n = 340,000); Q8BHY3;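 active means fluorescence-ratio B-score plate-corrected deviation score at least 3 library SD below zero, with starting fluorescence score within 5 deviations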;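 further: channel opened by trigger with iodide after compound preincubation; score built on the fluorescence ratio of max minus min over baseline; more negative score means more quench and so TMEM16A activation or potentiation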
TMEM16A reconf = TMEM16A (mouse) chloride channel inhibition, re-confirmation; shares compounds with TMEM16A inh; HEK293 TMEM16A/YFP-H148Q, iodide quench fluorescence; ionomycin added to raise cell calcium; inhibition, % at 10 µM; actives 39% (n = 2,300); AID 652189;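 active means mean duplicate percent inhibition, scaled so buffer wells are 0 and the reference blocker 100, over three buffer SD above buffer mean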
TMEM16A Ca cntr = counter-screen for TMEM16A inhibitors: effect on calcium mobilization | calcium response (% of ionomycin), % at 10 µM | actives 2% (n = 2,300) | shares compounds with TMEM16A inh | TMEM16A/YFP HEK293, Fluo4 calcium mobilization;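 active means duplicate-averaged calcium signal over 20% of the ionomycin maximum, relative to buffer baseline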;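 further: each well's signal is peak minus trough fluorescence divided by its pre-addition baseline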
Parental YFP cnt = counter-screen for TMEM16A inhibitors: effect in parental YFP-HEK293 cells | shares compounds with TMEM16A inh | AID 652233 | iodide YFP quench, ionomycin | 2,300 tested, under 10 active | YFP ratio F(max-min)/F0 at 10 µM;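 active means yellow fluorescent protein signal ratio exceeding the buffer control mean by over 5 SD of those controls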;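 further: ratio is mean of duplicate wells from kinetic YFP trace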
ClC-1 inh = blocks the rat ClC-1 voltage-dependent chloride channel. shares compounds with TMEM16A inh. CHO ClC-1-YFP, iodide influx fluorescence quench; iodide control reads 0, buffer control 100. 2,300 tested, under 10 active. ratio percent, % at 10 µM;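 active means duplicate-mean ratio percent above the mean of iodide-only control wells, which defines zero, plus 5 of their SD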;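 further: higher percent means stronger block of ClC-1 iodide influx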
Large screens that a line does not name were inactive (follow-up assays come after a bar, where shown). A selection: hits, their analogues and other compounds. The true share with any hit is near 2.4%.

CC(=O)NS(=O)(=O)c1ccc(NC(=O)c2ccccc2F)cc1	TMEM16A inh 25 | TMEM16A reconf inactive | TMEM16A Ca cntr inactive | Parental YFP cnt inactive | ClC-1 inh inactive
CCC1(CC)NC(=O)N(CC(=O)Nc2sc3c(c2C(N)=O)CCC3)C1=O	none
Cc1cc(C(=O)Cn2nc(C(=O)O)c3ccccc3c2=O)c(C)n1-c1ccc(F)cc1	none
O=C(NS(=O)(=O)c1ccccc1)c1ccccc1F	none
COC(=O)c1c(C)[nH]c(C)c1-c1ccc(C)cc1	none
CCCn1nc(NS(=O)(=O)c2cccc3nonc23)c2cc3cc(C)ccc3nc21	none
NC(=O)c1cc([N+](=O)[O-])ccc1NCc1ccccn1	none (no result: FID counter)
Cc1cc(/C=N/n2cnnc2)c(C)n1-c1ccc(Cl)cc1	none
CNC[C@H]1Oc2ccc(NC(=O)Nc3ccccc3)cc2CC(=O)N([C@H](C)CO)C[C@H]1C	none (no result: FID counter, TMEM16A inh)
CCOC(=O)c1ccccc1NC1c2ccccc2C(=O)N1c1cc(C)ccn1 (stereo not drawn)	TMEM16A inh 100 | TMEM16A reconf inactive | TMEM16A Ca cntr inactive | Parental YFP cnt inactive | ClC-1 inh inactive
Cc1[nH]n(-c2ccccc2)c(=O)c1C(c1ccccc1C(=O)O)c1c(C)[nH]n(-c2ccccc2)c1=O	none
Fc1ccc(NC(=S)Nc2cccnc2)cc1	none
Cc1ccc(C(C)(C)C)cc1S(=O)(=O)Nc1nc2ccccc2nc1Cl	TMEM16A inh 100 | TMEM16A reconf 39.5% | TMEM16A Ca cntr inactive | Parental YFP cnt inactive | ClC-1 inh inactive
Cn1c(=O)[nH]c(Nc2ccccc2)c([N+](=O)[O-])c1=O	none
COc1ccc(C2=NCC(CSc3nnc(-c4ccc5c(c4)OCO5)o3)S2)cc1 (stereo not drawn)	TMEM16A inh 100 | TMEM16A reconf inactive | TMEM16A Ca cntr inactive | Parental YFP cnt inactive | ClC-1 inh inactive
O=C(NC(Cc1ccccc1)c1ccc2c(c1)OCCCO2)c1ccc(F)cc1 (stereo not drawn)	TMEM16A inh 25 | TMEM16A reconf inactive | TMEM16A Ca cntr inactive | Parental YFP cnt inactive | ClC-1 inh inactive
CN(CC(=O)Nc1ccc(Cl)cc1)C(=O)c1cccc(S(=O)(=O)N2CCN(Cc3ccccc3)CC2)c1	TMEM16A inh 25 (no result: FID counter) | TMEM16A reconf inactive | TMEM16A Ca cntr inactive | Parental YFP cnt inactive | ClC-1 inh inactive
O=C(Nc1ccc(OCc2ccccc2)cc1)Nc1ccccc1C(=O)NCCCN1CCOCC1	none
CCc1ccccc1N(C)C(=O)CCc1nc(-c2ccc(C)cc2)no1	TMEM16A inh 100 | TMEM16A reconf inactive | TMEM16A Ca cntr inactive | Parental YFP cnt inactive | ClC-1 inh inactive
CSc1cccc(NC(=O)C2CCCN(S(=O)(=O)c3cccs3)C2)c1 (stereo not drawn)	none
CC1=CC(C)(C)N(S(=O)(=O)c2ccc(C)cc2)c2ccccc21	TMEM16A inh 100 | TMEM16A reconf inactive | TMEM16A Ca cntr inactive | Parental YFP cnt inactive | ClC-1 inh inactive
CCOC(=O)c1c(C)[nH]c(C(=O)N/N=C/c2cc([N+](=O)[O-])ccc2O)c1C	TMEM16A inh 25 | TMEM16A reconf 20% | TMEM16A Ca cntr inactive | Parental YFP cnt inactive | ClC-1 inh inactive
COC(=O)C(C)(C)ONC(=O)Nc1ccccc1Br	TMEM16A inh 25 | TMEM16A reconf inactive | TMEM16A Ca cntr inactive | Parental YFP cnt inactive | ClC-1 inh inactive
Fc1ccc(NC(=S)Nc2cccnc2)cc1Cl	TMEM16A inh 25 | TMEM16A reconf inactive | TMEM16A Ca cntr inactive | Parental YFP cnt inactive | ClC-1 inh inactive
Cc1cccc(/N=C/c2sc3ccccc3c2O)n1	none | TMEM16A reconf inactive | TMEM16A Ca cntr inactive | Parental YFP cnt inactive | ClC-1 inh inactive
CN(CCOc1ccc(Cl)c(Cl)c1)Cc1ccccc1	none
